pIC50: −log10 of the molar value. Converted amounts (≈) assume the structure as drawn.
Assays:
Staphylococcus aureus [1] = assay: Compound was tested for bacterial translation inhibition (in vitro) using transcription-translation assay; format: functional
In short: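 Coupled in vitro transcription–translation assay; IC50 from dose–response curves averaged over six independent experiments, error bars ±1σ.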

Nucleic Acid = assay: Compound was tested for binding to the bacterial decoding-site RNA target using an RNA fluorescence assay; format: nucleic-acid assay
In short: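 Fluorescence assay on a model decoding-site oligonucleotide, reporting ligand-induced flipping out of adenines A1492 and A1493; binding curve averaged from two titrations and fitted to a single-site model to give IC50.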

Escherichia coli = assay: Antibacterial activity against Escherichia coli (Strain ATCC 25922); format: functional
Staphylococcus aureus [2] = assay: Antibacterial activity against Staphylococcus aureus (ATCC-25923); format: functional
[3] = Cytotoxic concentration against proliferation of eukaryotic cells; format: functional

SMILES: NC[C@H]1O[C@H](O[C@@H]2CCN[C@H](CO)C[C@H]2N)[C@H](N)[C@@H](O)[C@@H]1O
- pIC50 (Staphylococcus aureus [1]): 4.33
- pIC50 (Nucleic Acid): < 3.60
- MIC (Escherichia coli): > 64 µg/mL
- MIC (Staphylococcus aureus [2]): > 64 µg/mL

SMILES: CN1CC[C@H](N)[C@@H](O[C@H]2O[C@H](CN)[C@@H](O)[C@H](O)[C@H]2N)C[C@@H]1CO
- pIC50 (Staphylococcus aureus [1]): 4.12
- pIC50 (Nucleic Acid): < 3.60
- MIC (Escherichia coli): > 64 µg/mL
- MIC (Staphylococcus aureus [2]): > 64 µg/mL

SMILES: NC[C@H]1C[C@H](O[C@H]2O[C@H](CN)[C@@H](O)[C@H](O)[C@H]2N)[C@@H](N)CCN1
- pIC50 (Staphylococcus aureus [1]): 3.77
- pIC50 (Nucleic Acid): < 3.60
- MIC (Escherichia coli): > 64 µg/mL
- MIC (Staphylococcus aureus [2]): > 64 µg/mL

SMILES: NC[C@H]1O[C@H](O[C@H]2C[C@@H]3COC(=O)N3CC[C@@H]2N)[C@H](N)[C@@H](O)[C@@H]1O
- pIC50 (Staphylococcus aureus [1]): < 3.00
- pIC50 (Nucleic Acid): < 3.60
- MIC (Escherichia coli): > 64 µg/mL
- MIC (Staphylococcus aureus [2]): > 64 µg/mL

SMILES: NC[C@H]1O[C@H](O[C@@H]2C[C@@H](CO)NCC[C@H]2N)[C@H](N)[C@@H](O)[C@@H]1O
- pIC50 (Staphylococcus aureus [1]): 3.74
- pIC50 (Nucleic Acid): 4.10
- MIC (Escherichia coli): > 64 µg/mL
- MIC (Staphylococcus aureus [2]): > 64 µg/mL

SMILES: NC[C@H]1O[C@H](O[C@H]2C[C@H](CCl)NCC[C@@H]2N)[C@H](N)[C@@H](O)[C@@H]1O
- pIC50 (Staphylococcus aureus [1]): 4.09
- pIC50 (Nucleic Acid): < 3.60
- MIC (Escherichia coli): > 64 µg/mL
- MIC (Staphylococcus aureus [2]): > 64 µg/mL

SMILES: N[C@H]1[C@@H](O[C@H]2C[C@H](CO)NCC[C@@H]2N)O[C@H](CO)[C@@H](O)[C@@H]1O
- pIC50 (Staphylococcus aureus [1]): 3.96
- pIC50 (Nucleic Acid): < 3.60
- MIC (Escherichia coli): > 64 µg/mL
- MIC (Staphylococcus aureus [2]): > 64 µg/mL

SMILES: NC[C@H]1O[C@H](O[C@H]2CCN[C@@H](CO)C[C@@H]2N)[C@H](N)[C@@H](O)[C@@H]1O
- pIC50 (Staphylococcus aureus [1]): 3.43
- pIC50 (Nucleic Acid): < 3.60
- MIC (Escherichia coli): > 64 µg/mL
- MIC (Staphylococcus aureus [2]): > 64 µg/mL

SMILES: NC[C@H]1O[C@H](O[C@@H]2CCN[C@@H](CO)C[C@H]2N)[C@H](N)[C@@H](O)[C@@H]1O
- pIC50 (Staphylococcus aureus [1]): 3.64
- pIC50 (Nucleic Acid): < 3.60
- MIC (Escherichia coli): > 64 µg/mL
- MIC (Staphylococcus aureus [2]): > 64 µg/mL

SMILES: NC[C@H]1O[C@H](O[C@H]2C[C@H](CO)NCC[C@@H]2N)[C@H](N)[C@@H](OCc2ccccc2)[C@@H]1OCc1ccccc1
- pIC50 (Staphylococcus aureus [1]): < 3.00
- pIC50 (Nucleic Acid): < 3.60
- MIC (Escherichia coli): > 64 µg/mL
- MIC (Staphylococcus aureus [2]): > 64 µg/mL

SMILES: NC[C@H]1O[C@H](O[C@@H]2C[C@H](CO)NCC[C@H]2N)[C@H](N)[C@@H](O)[C@@H]1O
- pIC50 (Staphylococcus aureus [1]): 5.19
- pIC50 (Nucleic Acid): 4.92
- MIC (Escherichia coli): > 64 µg/mL
- MIC (Staphylococcus aureus [2]): 32 µg/mL (≈ 99.9 µM)
- CC50 [3]: > 320 µM

SMILES: NC[C@H]1O[C@H](O[C@H]2C[C@H](CO)NCC[C@@H]2N)[C@H](N)[C@@H](O)[C@@H]1O
- pIC50 (Staphylococcus aureus [1]): 5.24
- pIC50 (Nucleic Acid): 4.96
- MIC (Escherichia coli): > 64 µg/mL
- MIC (Staphylococcus aureus [2]): 64 µg/mL (≈ 200 µM)
- CC50 [3]: > 320 µM

SMILES: NC[C@H]1O[C@H](O[C@H]2CCN[C@H](CO)C[C@@H]2N)[C@H](N)[C@@H](O)[C@@H]1O
- pIC50 (Staphylococcus aureus [1]): 4.41
- pIC50 (Nucleic Acid): < 3.60
- MIC (Escherichia coli): > 64 µg/mL
- MIC (Staphylococcus aureus [2]): > 64 µg/mL

Reference: ChEMBL document CHEMBL1147432, “Rational design of azepane-glycoside antibiotics targeting the bacterial ribosome” (Bioorg Med Chem Lett, 2004)
